# Measured values: ChEMBL document CHEMBL4819149, “A facile reaction to access novel structural sulfonyl-hybridized imidazolyl ethanols as potential DNA-targeting antibacterial agents” (Bioorg Med Chem Lett, 2021)
# Assays:
# Format in all cases: functional
# [1] = system: Staphylococcus aureus; assay: Antibacterial activity against methicillin-resistant Staphylococcus aureus assessed as bacterial growth inhibition by broth microdilution method
# Summary of the method: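 MIC read by micro broth dilution; values given in μg/mL.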
# [2] = system: Enterococcus faecalis; assay: Antibacterial activity against Enterococcus faecalis assessed as bacterial growth inhibition by broth microdilution method
# Summary of the method: (§1)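 MIC values reported in µg/mL, determined by broth microdilution in microdilution plates.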
# [3] = system: Staphylococcus aureus; assay: Antibacterial activity against Staphylococcus aureus assessed as bacterial growth inhibition by broth microdilution method; summary of the method: as §1
# [4] = system: Staphylococcus aureus; assay: Antibacterial activity against Staphylococcus aureus ATCC 25923 assessed as bacterial growth inhibition by broth microdilution method; summary of the method: as §1
# [5] = system: Staphylococcus aureus; assay: Antibacterial activity against Staphylococcus aureus ATCC 29213 assessed as bacterial growth inhibition by broth microdilution method; summary of the method: as §1
# [6] = system: Klebsiella pneumoniae; assay: Antibacterial activity against Klebsiella pneumonia assessed as bacterial growth inhibition by broth microdilution method; summary of the method: as §1
# [7] = system: Pseudomonas aeruginosa; assay: Antibacterial activity against Pseudomonas aeruginosa ATCC 27853 assessed as bacterial growth inhibition by broth microdilution method; summary of the method: as §1
# [8] = system: Pseudomonas aeruginosa; assay: Antibacterial activity against Pseudomonas aeruginosa assessed as bacterial growth inhibition by broth microdilution method; summary of the method: as §1
# [9] = system: Acinetobacter baumannii; assay: Antibacterial activity against Acinetobacter baumannii assessed as bacterial growth inhibition by broth microdilution method; summary of the method: as §1
# [10] = system: Escherichia coli; assay: Antibacterial activity against Escherichia coli assessed as bacterial growth inhibition by broth microdilution method; summary of the method: as §1
# [11] = system: Escherichia coli; assay: Antibacterial activity against Escherichia coli ATCC 25922 assessed as bacterial growth inhibition by broth microdilution method; summary of the method: as §1
SMILES,MIC [1] [µg/mL],MIC [2] [µg/mL],MIC [3] [µg/mL],MIC [4] [µg/mL],MIC [5] [µg/mL],MIC [6] [µg/mL],MIC [7] [µg/mL],MIC [8] [µg/mL],MIC [9] [µg/mL],MIC [10] [µg/mL],MIC [11] [µg/mL]
CC(=O)Nc1ccc(S(=O)(=O)CC(CO)n2ccnc2C(C)C)cc1 (configuration not stated),16,32,128,64,16,64,64,256,32,64,64
Cc1nccn1C(CO)CS(=O)(=O)c1ccc(N)cc1 (configuration not stated),16,8,128,64,64,128,64,128,16,128,32
CCc1nccn1C(CO)CS(=O)(=O)c1ccc(N)cc1 (configuration not stated),16,16,64,64,64,128,32,256,64,64,32
CCCc1nccn1C(CO)CS(=O)(=O)c1ccc(NC(C)=O)cc1 (configuration not stated),32,16,32,64,32,128,32,256,32,64,64
CC(=O)Nc1ccc(S(=O)(=O)CC(CO)n2cc(I)nc2C)cc1 (configuration not stated),64,256,64,64,64,256,32,256,64,64,32
Nc1ccc(S(=O)(=O)CC(CO)n2ccnc2)cc1 (configuration not stated),16,32,32,64,64,128,64,256,128,128,64
CC(C)c1nccn1C(CO)CS(=O)(=O)c1ccc(N)cc1 (configuration not stated),16,8,128,32,64,64,64,256,32,128,64
CC(=O)Nc1ccc(S(=O)(=O)CC(CO)n2ccnc2C)cc1 (configuration not stated),8,64,64,64,32,128,64,128,16,64,32
Cc1nc(I)cn1C(CO)CS(=O)(=O)c1ccc(N)cc1 (configuration not stated),32,64,64,64,64,64,32,128,32,128,32
Nc1ccc(S(=O)(=O)CC(CO)n2cnc(Br)c2)cc1 (configuration not stated),16,64,64,64,64,256,32,256,64,64,32
CCCc1nccn1C(CO)CS(=O)(=O)c1ccc(N)cc1 (configuration not stated),8,32,128,64,128,128,32,256,32,64,64
CCc1nc(I)cn1C(CO)CS(=O)(=O)c1ccc(NC(C)=O)cc1 (configuration not stated),128,64,64,64,64,64,32,256,64,64,32
